The target of test [1] is T1, DNA topoisomerase 1 (Homo sapiens) (UniProt P11387).
T1 sequence (whole entry): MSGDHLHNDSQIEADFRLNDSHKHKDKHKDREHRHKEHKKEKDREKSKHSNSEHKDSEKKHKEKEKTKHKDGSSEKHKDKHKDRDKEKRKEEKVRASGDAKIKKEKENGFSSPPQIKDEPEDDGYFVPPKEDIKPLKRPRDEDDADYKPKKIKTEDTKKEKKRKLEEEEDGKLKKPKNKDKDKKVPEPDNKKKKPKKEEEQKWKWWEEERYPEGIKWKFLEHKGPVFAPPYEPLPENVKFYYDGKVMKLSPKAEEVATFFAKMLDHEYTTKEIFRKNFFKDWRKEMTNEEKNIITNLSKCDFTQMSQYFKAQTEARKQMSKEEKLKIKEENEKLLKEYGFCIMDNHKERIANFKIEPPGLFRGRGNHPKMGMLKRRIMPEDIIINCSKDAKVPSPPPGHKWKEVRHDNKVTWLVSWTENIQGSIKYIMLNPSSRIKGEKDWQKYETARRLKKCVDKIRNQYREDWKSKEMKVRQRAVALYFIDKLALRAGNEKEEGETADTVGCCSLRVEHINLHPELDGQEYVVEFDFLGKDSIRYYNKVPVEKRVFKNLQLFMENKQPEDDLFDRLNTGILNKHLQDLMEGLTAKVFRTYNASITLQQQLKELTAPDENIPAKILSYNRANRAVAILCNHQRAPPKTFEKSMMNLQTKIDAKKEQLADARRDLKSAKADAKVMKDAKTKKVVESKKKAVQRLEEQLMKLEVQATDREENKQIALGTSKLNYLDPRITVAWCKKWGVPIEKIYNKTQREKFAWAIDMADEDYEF
Kind of test: Inhibition of topoisomerase 1 DNA cleavage activity. In a few lines: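 Human topoisomerase I (2 units) incubated with 0.25 μg DNA I for 30 min at 37 °C with or without compound. Stopped with 1% SDS, proteinase K (50 μg/mL, 15 min, 37 °C), extracted twice with CIA, and run on 1% agarose (3.5 h, 75 V). Gel stained afterwards with ethidium bromide. Active concentration is the lowest giving complete inhibition, i.e. no relaxed or linear DNA.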

The target in test [2] is DNA topoisomerase II (Homo sapiens) (UniProt P11388+Q02880). Kind of test: Inhibition of topoisomerase 2 DNA cleavage activity. It is filed as protein assay. In a few lines:
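Human topoisomerase II (4 units) incubated with 0.25 μg pRYG DNA and 0.5 mM ATP (final) for 30 min at 37 °C. Stopped with 1% SDS, proteinase K (50 μg/mL, 15 min), CIA extraction, and 1% agarose gel at 75 V for 3.5 h, then post-stained with 0.5 μg/mL ethidium bromide. Reported value is the lowest concentration abolishing relaxed or linear DNA.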

Test [3] deals with PC-3. Kind of test: Antiproliferative activity against human PC3 cell line at 10 uM. It is filed as functional. The essentials:
(§1)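 Growth inhibition at the top 10 μM concentration of a 72 h XTT/PMS proliferation assay (4 h stain, 492 nm, four wells), expressed against 0.1% DMSO control. Cells were in phenol-red-free RPMI with 10% FCS, seeded at 2000 cells/well (HCT15, PC3, CT26, Renca) or 1000 cells/well (HT29), and dosed 24 h after seeding.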

Test [4] has as its system HT-29. Kind of test: Antiproliferative activity against human HT29 cell line at 10 uM. The class given is functional. The essentials: as §1
Test [5] concerns HCT-15. The test can be described thus: Antiproliferative activity against human HCT15 cell line at 10 uM. It is filed as functional. In a few lines: as §1
For test [6], the system named is Renca. Kind of test: Antiproliferative activity against mouse Renca cell line at 10 uM. The class given is functional. The essentials: as §1
Test [7] deals with CT26. The test can be described thus: Antiproliferative activity against mouse CT26 cell line at 10 uM. The class given is functional. In a few lines:
as §1

In test [8] the test system is Renca. Kind of test: Antiproliferative activity against mouse Renca cell line. The class given is functional, cell-based. In a few lines:
(§2)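 Cells grown in RPMI with 10% heat-inactivated FCS, no antibiotics, 37 °C, 5% CO2, and checked mycoplasma-free. Seeded at 2000 cells/well (HCT15, PC3, CT26, Renca) or 1000 cells/well (HT29). After 24 h, exposed for 72 h to nine concentrations from 1 nM to 10 μM in phenol-red-free medium, 0.1% DMSO final. Read by XTT/PMS reduction (4 h, 492 nm), four wells per concentration. IC50 from a four-parameter logistic fit of growth as % of DMSO control.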

Test [9] deals with HCT-15. Kind of test: Antiproliferative activity against human HCT15 cell line. The class given is functional, cell-based. The essentials:
as §2

For test [10], the system named is CT26. Kind of test: Antiproliferative activity against mouse CT26 cell line. The class given is functional, cell-based. In a few lines:
as §2

Test [11] deals with PC-3. Kind of test: Antiproliferative activity against human PC3 cell line. It is filed as functional, cell-based. In a few lines:
as §2

Test [12] relates to HT-29. The test can be described thus: Antiproliferative activity against human HT29 cell line. The class given is functional, cell-based. The essentials: as §2

A value given as a limit tells only on which side of the number the result lay.

What is called inhibition is the change of the read-out against control, counted positive when it falls. Broadly, the IC50 is the concentration that inhibits the measured activity by half. Low readings indicate higher potency, high ones lower potency.

On to `O=C1c2[nH]cc3c2C(=NCC3)c2c(-c3ccccc3)n[nH]c21`, for which the Inhibition in [1] is 100 µM; in [2], greater than 100 µM. For the same compound, the inhibition at 10 µM in the test with PC-3 [3], with HT-29 [4], in the test with HCT-15 [5], in the test with Renca [6] and in the test on CT26 [7] was 0% each time.

As to `Cc1ccc(S(=O)(=O)n2cc3c4c2C(=O)c2cnn(C)c2C4=NCC3)cc1`, the Inhibition in [1] and in test [2] was greater than 100 µM each time. Also, the IC50 worked out at 4.6 µM in the test with Renca [8]; 5 µM with HCT-15 [9]; 4.9 µM in the test on CT26 [10]; 5.8 µM with PC-3 [11]; 1.9 µM with HT-29 [12].

On to `Cc1ccc(S(=O)(=O)n2cc3c4c2C(=O)c2[nH]nc(-c5ccc(O)cc5)c2C4=NCC3)cc1`, for which the Inhibition in test [1] was 30 µM; in [2], greater than 100 µM. Moreover, the inhibition at 10 µM came out at 0% in the test on PC-3 [3]; 23% with HT-29 [4]; 0% with HCT-15 [5]; 0% with Renca [6]; 0% in the test on CT26 [7].

The compound `Cc1ccc(S(=O)(=O)n2cc3c4c2C(=O)c2[nH]nc(-c5ccccc5)c2C4=NCC3)cc1` gave an Inhibition in test [1] of 300 µM. Besides, the inhibition at 10 µM in the test on PC-3 [3], in the test with HT-29 [4], with HCT-15 [5], in the test with Renca [6] and in the test with CT26 [7] was 0% in each case.

`CC[C@@]1(O)C(=O)OCc2c1cc1n(c2=O)Cc2cc3ccccc3nc2-1` [CAMPTOTHECIN]: the IC50 worked out at 0.304 µM in the test on Renca [8]; 0.018 µM in the test with HCT-15 [9]; 0.034 µM in the test with CT26 [10]; 0.052 µM in the test with PC-3 [11]; 0.03 µM in the test with HT-29 [12].

`Cc1ccc(S(=O)(=O)n2cc3c4c2C(=O)c2c(n[nH]c2C2(O)C(=O)N(C)c5ccccc52)C4=NCC3)cc1` (configuration not stated) showed an Inhibition in test [1] greater than 100 µM. For the same compound, the IC50 in the test on Renca [8] was 1.9 µM; with HCT-15 [9], 1.6 µM; with CT26 [10], 2.9 µM; in the test on PC-3 [11] it was 5.2 µM; in the test on HT-29 [12], 2.9 µM.

On to `Cn1ncc2c1C1=NCCc3c[nH]c(c31)C2=O`, for which the Inhibition is greater than 100 µM in [1] and 100 µM in test [2]. For the same compound, the figures for the IC50 in the test on Renca [8], in the test with CT26 [10] and with HT-29 [12] were 6.3 µM, 7 µM and 3.6 µM, respectively. Also, the inhibition at 10 µM in the test on PC-3 [3] and in the test with HCT-15 [5] was 0% throughout.

Take `Cn1ncc2c1C(=O)c1[nH]cc3c1C2=NCC3`: the Inhibition in test [1] and in test [2] was greater than 100 µM each time. Further, the inhibition at 10 µM in the test on PC-3 [3] is 0%; in the test on HT-29 [4] it was 4%; in the test on HCT-15 [5] it was 0%; with Renca [6], 6%; with CT26 [7] it was 7%.

Turning to `O=C1c2[nH]cc3c2C(=NCC3)c2[nH]nc(-c3ccccc3)c21`, the Inhibition in [1] and in test [2] was greater than 100 µM throughout. Besides, the inhibition at 10 µM was 0% in the test on PC-3 [3], 47% with HT-29 [4], 0% in the test on Renca [6] and 0% with CT26 [7]. The compound also had an IC50 in the test with HCT-15 [9] of 2.7 µM.

As for `Cc1ccc(S(=O)(=O)n2cc3c4c2C(=O)c2n[nH]cc2C4=NCC3)cc1`, the Inhibition in test [1] is 100 µM; in test [2], greater than 100 µM. The inhibition at 10 µM in the test on PC-3 [3], in the test with HT-29 [4], in the test with HCT-15 [5], in the test with Renca [6] and in the test with CT26 [7] was 0% throughout.

Take `O=C1c2[nH]ncc2C2=NCCc3c[nH]c1c32`: the Inhibition in test [1] is greater than 100 µM; in test [2], 100 µM. Moreover, the inhibition at 10 µM with PC-3 [3], in the test on HT-29 [4], in the test on HCT-15 [5], in the test with Renca [6] and in the test with CT26 [7] was 0% throughout.

Regarding `Cc1ccc(S(=O)(=O)n2cc3c4c2C(=O)c2cn[nH]c2C4=NCC3)cc1`, the results for the Inhibition in test [1] and in [2] were 300 µM and greater than 300 µM, respectively. The inhibition at 10 µM with PC-3 [3], with HT-29 [4], in the test with HCT-15 [5], with Renca [6] and with CT26 [7] was 0% in each case.

Take `Cc1ccc(S(=O)(=O)n2cc3c4c2C(=O)c2c(-c5ccc(O)cc5)n[nH]c2C4=NCC3)cc1`: the Inhibition in test [1] was found to be 10 µM; in test [2] it was 100 µM. The inhibition at 10 µM turned out to be 0% in the test with PC-3 [3]; 41% in the test on HT-29 [4]; 0% in the test on HCT-15 [5]; 0% with Renca [6]; 0% in the test with CT26 [7].

With `O=C1c2c[nH]nc2C2=NCCc3c[nH]c1c32`, the values for the Inhibition in [1] and in test [2] were greater than 100 µM and 100 µM, respectively. Further, the inhibition at 10 µM in the test on PC-3 [3] was 0%; in the test on HT-29 [4], 45%; with HCT-15 [5] it was 25%; in the test on Renca [6], 0%; with CT26 [7], 0%.

Turning to `Cc1ccc(S(=O)(=O)n2cc3c4c2C(=O)c2c(-c5ccccc5)n[nH]c2C4=NCC3)cc1`, the Inhibition in [1] was 100 µM; in test [2], greater than 100 µM. Further, the inhibition at 10 µM in the test on PC-3 [3], with HT-29 [4], with HCT-15 [5], with Renca [6] and in the test on CT26 [7] was 0% throughout.

`Cc1ccc(S(=O)(=O)n2cc3c4c2C(=O)c2c(cnn2C)C4=NCC3)cc1`: the Inhibition in [1] worked out at 300 µM. For the same compound, the IC50 in the test with Renca [8] worked out at 0.14 µM; in the test on HCT-15 [9], 6.5 µM; in the test on CT26 [10], 5.3 µM; with PC-3 [11] it was 4.9 µM; in the test with HT-29 [12] it was 3.1 µM.

Take `COc1cc([C@@H]2c3cc4c(cc3[C@@H](O[C@@H]3O[C@@H]5CO[C@@H](C)O[C@H]5[C@H](O)[C@H]3O)[C@H]3COC(=O)[C@H]23)OCO4)cc(OC)c1O` [ETOPOSIDE]: in test [2], the Inhibition amounted to 100 µM. Besides, the IC50 with Renca [8] amounted to 2.9 µM; in the test with HCT-15 [9], 4.5 µM; in the test on CT26 [10], 0.2 µM; in the test with PC-3 [11], 7.8 µM; in the test on HT-29 [12], 6.6 µM.

Turning to `O=C1c2[nH]cc3c2C(=NCC3)c2n[nH]c(-c3ccc(O)cc3)c21`, the Inhibition is 300 µM in test [1] and greater than 300 µM in test [2]. In addition, the inhibition at 10 µM in the test with PC-3 [3], with HT-29 [4], with HCT-15 [5], in the test with Renca [6] and in the test with CT26 [7] was 0% throughout.

Consider `O=C1c2n[nH]c(-c3ccc(O)cc3)c2C2=NCCc3c[nH]c1c32`, for which the Inhibition is greater than 100 µM in test [1] and 100 µM in test [2]. Moreover, the inhibition at 10 µM with PC-3 [3], with HT-29 [4], in the test with HCT-15 [5], in the test on Renca [6] and in the test on CT26 [7] was 0% in each case.

These data come from ChEMBL document CHEMBL1147676, “Synthesis and antitumor characterization of pyrazolic analogues of the marine pyrroloquinoline alkaloids: wakayin and tsitsikammamines” (J Med Chem, 2006).
